# The source made the active and inactive calls. The calls are words filed in the database; no cut-off is given here.
# What was measured:
# MCF7 [1] = test: Reduction of glutathione synthesis in human MCF7 cells at 25 uM after 25 hrs; format: functional; parameters: scale not given: the % may be the effect or the level left
# Escherichia coli = test: Inhibition of Escherichia coli thioredoxin upto 5 uM by insulin reduction method
# How it was run: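 25 nM E. coli TrxR plus 2 μM E. coli Trx were preincubated with ATO for 30 min in 50 mM Tris·HCl/1 mM EDTA pH 7.5 with 200 μM NADPH. Then 200 μM NADPH/160 μM insulin was added and A340 followed. Activity was taken as ΔA340/min over the initial 5 min.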
# MCF7 [2] = test: Inhibition of human MCF7 cell growth after 24 hrs by XTT assay; format: functional, cell-based
# How it was run: (§1)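 MCF-7 cells in RPMI 1640/10% FCS were seeded at 6 × 10^3 cells per well, grown overnight, then exposed to ATO for 24 or 48 h. Medium was replaced with XTT labeling mixture for 3 h and A492 of the formazan read as the measure of proliferation/viability.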
# [3] = target: T1, Thioredoxin reductase 1, cytoplasmic (Rattus norvegicus) (UniProt O89049); test: Inhibition of NADPH-reduced rat recombinant TrxR1 at 0.1 uM attenuated in presence of 1 mM Glutathione after 30 minis
# T1 sequence (whole entry): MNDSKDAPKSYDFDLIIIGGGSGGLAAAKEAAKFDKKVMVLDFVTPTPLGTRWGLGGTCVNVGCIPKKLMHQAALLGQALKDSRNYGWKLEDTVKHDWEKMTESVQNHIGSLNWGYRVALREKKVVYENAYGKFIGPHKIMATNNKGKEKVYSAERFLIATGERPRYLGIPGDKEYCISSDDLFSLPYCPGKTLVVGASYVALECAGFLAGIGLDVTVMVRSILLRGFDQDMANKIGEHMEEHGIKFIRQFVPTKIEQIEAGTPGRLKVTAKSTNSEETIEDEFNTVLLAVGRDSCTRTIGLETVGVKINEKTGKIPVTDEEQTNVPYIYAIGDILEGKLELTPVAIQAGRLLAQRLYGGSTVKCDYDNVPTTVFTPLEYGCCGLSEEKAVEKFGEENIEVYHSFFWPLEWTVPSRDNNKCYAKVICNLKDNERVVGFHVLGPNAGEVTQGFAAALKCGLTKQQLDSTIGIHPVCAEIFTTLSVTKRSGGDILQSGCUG
# How it was run: (§2)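 NADPH-reduced rat TrxR (10 nM) with 2 μM human Trx, with or without 1 mM GSH, was incubated with ATO for 30 min in Tris/EDTA pH 7.5 containing 200 μM NADPH. Trx-system activity was read after adding 200 μM NADPH/160 μM insulin, as ΔA340/min over the initial 5 min.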
# MCF7 [4] = test: Reduction of human MCF7 cell growth at 2.5 uM after 48 hrs by XTT assay; format: functional, cell-based; how it was run: as §1
# MCF7 [5] = test: Reduction of human MCF7 cell growth at 5.0 uM after 48 hrs by XTT assay; format: functional, cell-based; how it was run: as §1
# [6] = target: T1, Thioredoxin reductase 1, cytoplasmic (Rattus norvegicus); test: Inhibition of NADPH-reduced rat recombinant TrxR1 assessed as […] by DTNB reduction assay
# How it was run: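 Recombinant rat TrxR1 (50 nM), NADPH-reduced, was preincubated with ATO (0.05–5 μM) for 30 min in 50 mM Tris·HCl/1 mM EDTA pH 7.5 with 200 μM NADPH. Activity was then measured with 5 mM DTNB by following A412; the rate was the slope over the initial 2 min. Duplicate experiments; IC50 after 30-min incubation.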
# [7] = target: T1, Thioredoxin reductase 1, cytoplasmic (Rattus norvegicus); test: Inhibition of NADPH-reduced rat recombinant TrxR1 at >0.5 uM attenuated in presence of 1 mM Glutathione after 30 minis; how it was run: as §2
# [8] = target: T1, Thioredoxin reductase 1, cytoplasmic (Rattus norvegicus); test: Inhibition of NADPH-reduced rat recombinant TrxR1 at 0.25 uM attenuated in presence of 1 mM Glutathione after 30 minis; how it was run: as §2
Structure (SMILES),Activity (MCF7 [1]),Activity (Escherichia coli),Activity (MCF7 [2]),Activity [3],Activity (MCF7 [4]),Activity (MCF7 [5]),Activity [6],Activity [7],Activity [8]
CCCCS(=N)(=O)CCC(N)C(=O)O (centres undefined) [BUTHIONINE SULFOXIMINE],80%,–,–,–,–,–,–,–,–
O=[As][As+](=O)[O-] (centres undefined),–,inactive,inactive,Active,Active,Active,inactive,inactive,Active

# Reference: ChEMBL document CHEMBL1147045, “Targeting thioredoxin reductase is a basis for cancer therapy by arsenic trioxide” (2007)
